Results from ChEMBL document CHEMBL2321734, “Novel antiviral activity of l-dideoxy bicyclic nucleoside analogues versus vaccinia and measles viruses in vitro” (J Med Chem, 2013).
Activity calls are given as the source filed them. The rule behind the calls is not given here.

Columns and labels:
[1] = test system: BSC-1; experiment: Cytotoxicity against african green monkey BSC1 cells infected with Vaccinia virus-WR luciferase reporter virus v3 assessed as visible cytotoxic effect at 10 uM incubated for 30 mins prior to inoculation measured after 2 hrs by phase contrast microscopic analysis; format: cell-based; conditions: chlorocebus aethiops, bsc-1, 2 h
[2] = test system: Vaccinia virus; experiment: Antiviral activity against Vaccinia virus WR expressing luciferase reporter virus v3 infected in rabbit RK13 cells assessed as inhibition of early stages of VACV replication at 10 uM incubated for 30 mins prior to inoculation measured after 2 hrs by luciferase reporter gene assay relative to control; format: functional; conditions: Orthopoxvirus vaccinia, RK-13
[3] = test system: Vaccinia virus; experiment: Ratio of cidofovir IC50 to compound IC50 for Vaccinia virus WR; format: functional, Orthopoxvirus vaccinia
[4] = Cytotoxicity against human HFFF cells assessed as cell viability by CellTitre-Glo Luminescent Cell Viability assay; format: cell-based
[5] = test system: Vaccinia virus; experiment: Antiviral activity against Vaccinia virus WR infected in african green monkey BSC1 cells after 4 days by plaque reduction assay; format: functional, organism-based; conditions: Orthopoxvirus vaccinia, BSC-1, 96 h
[6] = test system: BSC-1; experiment: Cytotoxicity against african green monkey BSC1 cells infected with Vaccinia virus-WR after 4 days; format: cell-based; conditions: chlorocebus aethiops, bsc-1, 96 h
[7] = Cytotoxicity against african green monkey BSC1 cells assessed as ATP levels […] by CellTitre-Glo Luminescent Cell Viability assay; format: cell-based, BSC-1; conditions: chlorocebus aethiops
[8] = test system: Measles morbillivirus; experiment: Antiviral activity against wild type Measles virus mWTFb infected in simian B95a cells assessed as virus-induced cytopathogenicity incubated for 30 mins prior to inoculation measured after 3 days by phase contrast microscopy; format: functional, organism-based
[9] = test system: Human alphaherpesvirus 1; experiment: Antiviral activity against HSV 1 NCPV 17+ infected in human HFFF cells assessed as virus-induced cytopathogenicity incubated for 30 mins prior to inoculation measured after 3 days by phase contrast microscopy; format: functional
In short: (§1)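 Cells grown to 80% confluence in 96-well plates and pretreated 30 min with drug-containing medium. Infection was 100 pfu (HSV-1/2, adenovirus 5) or 100 sfu (measles) per well, then 3 days in DMEM without FBS or antibiotics with drug at 1–100 µM. CPE was scored by phase contrast against virus-only controls. TCID50 is the 50% CPE reduction, averaged over 3 experiments by Reed–Muench.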

[10] = test system: Measles morbillivirus; experiment: Antiviral activity against Measles virus Edmonston infected in simian B95a cells assessed as virus-induced cytopathogenicity incubated for 30 mins prior to inoculation measured after 3 days by phase contrast microscopy; format: functional; in short: as §1
[11] = Selectivity index, ratio of CC50 for african green monkey BSC1 cells to IC50 for Vaccinia virus-WR; format: functional, BSC-1
[12] = test system: Human adenovirus 5; experiment: Antiviral activity against Adenovirus type 5 ATCC VR-5 infected in african green monkey BSC1 cells assessed as virus-induced cytopathogenicity incubated for 30 mins prior to inoculation measured after 3 days by phase contrast microscopy; format: functional, BSC-1; in short: as §1
[13] = test system: Human adenovirus 5; experiment: Antiviral activity against Adenovirus type 5 ATCC VR-5 infected in human HFFF cells assessed as virus-induced cytopathogenicity incubated for 30 mins prior to inoculation measured after 3 days by phase contrast microscopy; format: functional; in short: as §1
[14] = test system: Human alphaherpesvirus 1; experiment: Antiviral activity against HSV 1 NCPV 17+ infected in african green monkey BSC-1 cells assessed as virus-induced cytopathogenicity incubated for 30 mins prior to inoculation measured after 3 days by phase contrast microscopy; format: functional; in short: as §1
[15] = test system: Measles morbillivirus; experiment: Antiviral activity against Measles virus Edmonston infected in african green monkey BSC-1 cells assessed as virus-induced cytopathogenicity incubated for 30 mins prior to inoculation measured after 3 days by phase contrast microscopy; format: functional; in short: as §1
[16] = test system: Measles morbillivirus; experiment: Ratio of ribavirin TCID50 to compound TCID50 for wild type Measles virus mWTFb; format: functional
[17] = test system: Human alphaherpesvirus 2; experiment: Antiviral activity against HSV 2 NCPV 132349 infected in human HFFF cells assessed as virus-induced cytopathogenicity incubated for 30 mins prior to inoculation measured after 3 days by phase contrast microscopy; format: functional; in short: as §1
[18] = test system: Human alphaherpesvirus 2; experiment: Antiviral activity against HSV 2 NCPV 132349 infected in african green monkey BSC-1 cells assessed as virus-induced cytopathogenicity incubated for 30 mins prior to inoculation measured after 3 days by phase contrast microscopy; format: functional; in short: as §1

SMILES | Activity [1] | inhibition at 10 µM [2] | IC50 [5] | Activity [6] | also measured
CC(C)(C)OCCCCCCCCCc1cc2cn([C@@H]3CC[C@H](CO)O3)c(=O)nc2o1 | Non-toxic | 70.7% |  |  | 
CCCCc1ccc(-c2cc3cn([C@@H]4CC[C@H](CO)O4)c(=O)nc3o2)cc1 | Non-toxic | 43.7% |  |  | 
CCCCCCCCc1cc2cn([C@@H]3CC[C@H](CO)O3)c(=O)nc2o1 | Non-toxic | 41.9% |  |  | 
CCCCCCOCCCCCCCCCc1cc2cn([C@@H]3CC[C@H](CO)O3)c(=O)nc2o1 | Non-toxic | 35.7% | 0.19 µM | Non-toxic | Ratio IC50 [3]: 60; CC50 [4]: > 100 µM; CC50 at 96 h [7]: 74.1 µM
CC(C)COCCCCCCCCCc1cc2cn([C@@H]3CC[C@H](CO)O3)c(=O)nc2o1 | Non-toxic | 64.3% |  |  | 
CCCCCCc1cc2cn([C@@H]3CC[C@H](CO)O3)c(=O)nc2o1 | Non-toxic | 70.7% |  |  | 
CCCCCCOCCCCCCCCc1cc2cn([C@@H]3CC[C@H](CO)O3)c(=O)nc2o1 | Non-toxic | 37.2% | 1.7 µM | Non-toxic | 
NC(=O)c1ncn([C@@H]2O[C@H](CO)[C@@H](O)[C@H]2O)n1 [RIBAVIRIN] |  |  |  |  | IC50 [8]: 1160 µM
COC[C@H]1OC(=O)c2coc3c2[C@@]1(C)C1=C(C3=O)[C@@H]2CCC(=O)[C@@]2(C)C[C@H]1OC(C)=O [WORTMANNIN] |  |  |  |  | IC50 [8]: 75 µM
CCCCCCCCCCc1cc2cn([C@@H]3CC[C@H](CO)O3)c(=O)nc2o1 | Non-toxic | 45.7% |  |  | 
CCOCCCCCCCCCc1cc2cn([C@@H]3CC[C@H](CO)O3)c(=O)nc2o1 | Non-toxic | 79.9% | 12.9 µM | Non-toxic | CC50 [4]: > 100 µM; CC50 at 96 h [7]: 79.4 µM
CCCCCCCCCCOCCCCc1cc2cn([C@@H]3CC[C@H](CO)O3)c(=O)nc2o1 | Non-toxic | 26.1% | 2.2 µM | Non-toxic | 
CC(C)OCCCCCCCCCc1cc2cn([C@@H]3CC[C@H](CO)O3)c(=O)nc2o1 | Non-toxic | 79.9% |  |  | 
CCC(C)OCCCCCCCCCc1cc2cn([C@@H]3CC[C@H](CO)O3)c(=O)nc2o1 (some centres not stated) | Non-toxic | 69.9% |  |  | 
CCCCCCCCCc1cc2cn([C@@H]3CC[C@H](CO)O3)c(=O)nc2o1 | Non-toxic | 38.1% |  |  | 
CCCOCCCCCCCCCc1cc2cn([C@@H]3CC[C@H](CO)O3)c(=O)nc2o1 | Non-toxic | 46.8% | 1.9 µM | Non-toxic | CC50 [4]: > 100 µM; CC50 at 96 h [7]: 89.1 µM
CCCCCCCCCCCCCOCc1cc2cn([C@@H]3CC[C@H](CO)O3)c(=O)nc2o1 | Non-toxic | 43.9% | 3.4 µM | Non-toxic | 
CCCCCOCCCCCCCCCc1cc2cn([C@@H]3CC[C@H](CO)O3)c(=O)nc2o1 | Non-toxic | 27.7% | 0.19 µM | Non-toxic | TCID50 [9]: >50 µM; TCID50 [10]: >50 µM; Ratio IC50 [3]: 60; Ratio CC50/IC50 [11]: >500; TCID50 [12]: >50 µM; TCID50 [13]: >50 µM; CC50 [4]: > 100 µM; TCID50 [14]: >50 µM; TCID50 [15]: >50 µM; CC50 at 96 h [7]: > 100 µM; Ratio [16]: 150; TCID50 [17]: >50 µM; TCID50 [18]: >50 µM
CCCCCc1ccc(-c2cc3cn([C@@H]4CC[C@H](CO)O4)c(=O)nc3o2)cc1 | Non-toxic | 73.6% |  |  | 
CCCCCCCc1cc2cn([C@@H]3CC[C@H](CO)O3)c(=O)nc2o1 | Non-toxic | 43.2% |  |  | 
Nc1ccn(C[C@@H](CO)OCP(=O)(O)O)c(=O)n1 [CIDOFOVIR] |  | 94.6% | 11.5 µM |  | CC50 [4]: > 100 µM; inhibition [8]: inactive; CC50 at 96 h [7]: > 100 µM
CCCCOCCCCCCCCCc1cc2cn([C@@H]3CC[C@H](CO)O3)c(=O)nc2o1 | Non-toxic | 27.5% | 1.8 µM | Non-toxic | CC50 [4]: > 100 µM; CC50 at 96 h [7]: > 100 µM
COCCCCCCCCCCCCCc1cc2cn([C@@H]3CC[C@H](CO)O3)c(=O)nc2o1 | Non-toxic | 60.5% |  |  | 
CCCCCCCCCCCCc1cc2cn([C@@H]3CC[C@H](CO)O3)c(=O)nc2o1 | Non-toxic | 96.4% |  |  | 
